High-throughput results as filed in PubChem BioAssay.
OXTR potentiator: human OXTR potentiators, primary screen, fluorescence, CHO-OTR cells, Fluo-8 calcium. Fluo-8 calcium fluorescence, potentiator mode; 0% = oxytocin EC15, 100% = EC100. activation, % at 3 µM. 320,000 compounds, 0.061% hits;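 active means activation above that plate's cutoff, the mean activation of tested compounds plus 3 SD, cut at about 6.6% in these data, passing the limit was not always enough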
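System: human OTR in CHO cells; Also added: sub-maximal oxytocin, roughly EC15; Timing: compound 6 min at room temperature before oxytocin, 100 s read; Technique: Fluo-8 intracellular calcium fluorescence, ex 470-495, em 515-575 nm; Controls: oxytocin EC15 low and EC100 high; Replication: singlicate.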
OXTR agonist: human OXTR agonists, primary screen, fluorescence, CHO-OTR cells, Fluo-8 calcium | Fluo-8 calcium fluorescence; normalized: DMSO 0%, oxytocin 100% | activation, % at 3 µM | 320,000 compounds, 0.32% hits;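 active means activation above the mean of all tested compounds plus 3 SD, cutoff set per screening run, cut at about 20% in these data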;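 further: peak over basal fluorescence ratio from a 100 s FLIPR kinetic read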
TRPML3 agonist: human TRPML3 channel agonists, primary screen, cell-based, HEK293 TRPML3-YFP, Fluo-8 calcium fluorescence, 3 µM | activation, % at 3 µM | 100% = the carbachol control signal | 220,000 compounds, 0.29% hits | Mucolipin-3 (Homo sapiens), Q8TDD5;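 active means activation above its plate's cutoff, the mean activation of the plate's test wells plus 3 SD, cut at about 12% in these data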
Target sequence (Q8TDD5 whole entry, looked up): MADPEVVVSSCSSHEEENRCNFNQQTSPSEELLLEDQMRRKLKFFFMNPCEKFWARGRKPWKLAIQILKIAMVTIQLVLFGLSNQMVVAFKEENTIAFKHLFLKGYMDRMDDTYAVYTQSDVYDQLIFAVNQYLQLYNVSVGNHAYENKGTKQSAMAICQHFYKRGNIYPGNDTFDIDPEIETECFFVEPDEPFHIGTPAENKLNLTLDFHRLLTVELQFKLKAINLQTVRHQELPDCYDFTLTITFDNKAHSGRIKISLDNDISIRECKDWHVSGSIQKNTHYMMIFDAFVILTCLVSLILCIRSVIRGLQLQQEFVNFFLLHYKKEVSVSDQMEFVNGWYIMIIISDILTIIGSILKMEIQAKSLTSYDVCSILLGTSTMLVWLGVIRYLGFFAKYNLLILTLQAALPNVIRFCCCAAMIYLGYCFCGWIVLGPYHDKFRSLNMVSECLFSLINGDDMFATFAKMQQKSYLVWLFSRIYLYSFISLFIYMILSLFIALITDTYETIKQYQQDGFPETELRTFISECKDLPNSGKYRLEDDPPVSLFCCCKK
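system = HEK293 cells stably carrying human TRPML3-YFP | doses = one concentration, 3 µM nominal, 0.3% DMSO | timing = dye loading 1 h 37 °C then 30 min ambient, 125 s read | detection = Fluo-8 calcium dye fluorescence, ex 470-495, em 515-575 nm | benchmarks = high control carbachol 87 µM, low control DMSO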
TRPN1 ag: zebrafish TRPN1 channel agonists, primary screen, cell-based, HEK293, calcium fluorescence; activation, % at 3 µM; HEK293 zebrafish TRPN1-YFP, Fluo-8 calcium fluorescence; 100% = response to 87 µM carbachol; 220,000 compounds, 0.18% hits;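 active means activation above its plate's cutoff, the mean activation of test wells on that plate plus 3 SD, cut at about 19% in these data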
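Control set: carbachol 87 µM as high control, DMSO as low control; system: HEK293 stable line with zebrafish TRPN1-YFP; read-out: % activation versus carbachol response; detection: intracellular calcium fluorescence with Fluo-8; doses: single test compound dose, 3 µM nominal, 0.3% DMSO; schedule: dye 1 h 37 °C plus 30 min RT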
V1aR counter: agonists of human V1a receptor, primary screen, counter-screen for OXTR agonist project, fluorescence, CHO-V1R cells | Fluo-8 calcium fluorescence, agonist mode; 0% DMSO, 100% 3 nM vasopressin | activation, % at 3 µM | 320,000 compounds, 0.25% hits | AID 2797, 2010;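 active means activation above the mean activation of all tested compounds plus 3 SD, per screening run, cut at about 20% in these data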;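 further: signal is peak over basal fluorescence ratio across a 100 second FLIPR read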
CRFR2-BP ag: agonists of CRF-BP/CRF-R2 complex, primary screen, cell-based, HEK293, calcium dye fluorescence, uHTS | AID 588473, 2011 | 350,000 compounds, 0.46% hits | CRF-binding protein / CRF receptor 2 complex (human) | calcium dye fluorescence (FLIPR); percent of saturating CRF peptide response | activation, % at 13.2 µM;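 active means activation of at least 50%, plus an integration ratio under a set limit after plate pattern correction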
Of the large screens only hits and unclear results are named; the others gave an inactive call. Compounds with a hit are over-represented: about 0.85% of the library has one in this group of screens.

COc1ccc(CCNC(=O)c2cccc(S(=O)(=O)NC(C)c3ccccc3)c2)cc1 (configuration not stated)	none (no result: TRPML3 agonist, TRPN1 ag)
Cn1cc(C2=C(c3ccc(Cl)cc3Cl)C(=O)NC2=O)c2ccccc21	OXTR agonist 29, V1aR counter 31, CRFR2-BP ag 144 (no result: TRPML3 agonist, TRPN1 ag)
COc1ccc(-c2nnc(NC(=O)c3ccc(S(=O)(=O)N4COCC4(C)C)cc3)o2)cc1	none
COC(=O)c1scc2c(=O)cc(C(F)(F)F)[nH]c12	CRFR2-BP ag 63
CCCCCN(C(=O)CCC(=O)OCc1ccc(C(C)(C)C)cc1)c1c(N)n(CCCC)c(=O)[nH]c1=O	none (no result: TRPML3 agonist, TRPN1 ag)
COc1ccc(N2CCN(C(=O)c3ccc(NS(=O)(=O)c4ccc(F)c(F)c4)cc3)CC2)cc1	none
CC[C@]12c3[nH]c4cc(CCC(=O)N(C)C)ccc4c3CCN1C(=O)[C@@H](CC(=O)NCCCn1ccnc1)C[C@@H]2C(=O)N1CCN(C(=O)c2ccco2)CC1	none (no result: OXTR potentiator, OXTR agonist, TRPML3 agonist, TRPN1 ag, V1aR counter)
CCOc1ccc(S(=O)(=O)N2CCOCC2)cc1NC(=O)CN1C(=O)NC2(CCCCC2)C1=O	none (no result: TRPML3 agonist, TRPN1 ag)
CCOc1ccc(S(=O)(=O)N2CCCC2)c2ccccc12	none (no result: OXTR potentiator, OXTR agonist, TRPML3 agonist, TRPN1 ag, V1aR counter)
OC(c1cc(-c2ccc(C(F)(F)F)cc2)nc(C(F)(F)F)c1)C1CCCCN1 (configuration not stated)	OXTR agonist 23, V1aR counter 26
O=C(Nc1ccc(S(=O)(=O)Nc2ccccc2)cc1)c1ccc(CN2CCOCC2)cc1	TRPN1 ag 20
COc1cccc(-c2ncc3ccccc3c2COC(=O)CCCC(=O)O)c1	none (no result: TRPML3 agonist, TRPN1 ag)
COc1ccc(/C=N/Nc2ccc([N+](=O)[O-])cc2S(=O)(=O)N2CCN(C)CC2)cc1	CRFR2-BP ag 56
O=C1/C(=C\c2cc(Cl)c(O)c(Cl)c2)SC(=S)N1Cc1ccccc1	CRFR2-BP ag 187 (no result: OXTR potentiator, OXTR agonist, TRPML3 agonist, TRPN1 ag, V1aR counter)
CSc1cccc(NC(=O)c2cc(S(=O)(=O)N3CCc4ccccc43)cn2C)c1	none (no result: TRPML3 agonist, TRPN1 ag)
CC1=NOC(=O)/C1=C/c1ccc(-c2ccc(Cl)cc2)o1	none (no result: CRFR2-BP ag)
Cc1cc(C)nc(NS(=O)(=O)c2ccc(NC(=O)C3(c4ccc([N+](=O)[O-])cc4)CCCC3)cc2)n1	OXTR agonist 22, V1aR counter 22
CC1C(=O)N(Cc2cn(CCC3OCCCO3)nn2)CCS(=O)(=O)N1Cc1ccc(-c2ccncc2)cc1 (configuration not stated)	none (no result: OXTR potentiator, OXTR agonist, TRPML3 agonist, TRPN1 ag, V1aR counter)
CCOc1ccc(NS(=O)(=O)c2ccc(C(=O)NCC(c3cccs3)N3CCOCC3)cc2)cc1 (configuration not stated)	OXTR agonist 26, V1aR counter 26, CRFR2-BP ag 61 (no result: TRPML3 agonist, TRPN1 ag)
COc1ccc(/C(O)=C/c2nc3ccccc3n(-c3ccccc3)c2=O)cc1	CRFR2-BP ag 132
COc1ccc2nc(N3CCC(O)CC3)c(C#N)cc2c1	CRFR2-BP ag 52
COCCN(C(=O)c1cc2c(s1)CCC2)c1c(N)n(CC(C)C)c(=O)[nH]c1=O	none (no result: TRPML3 agonist, TRPN1 ag)
Cc1ccc(-c2csc(NC(=O)C3CCN(S(=O)(=O)c4cccs4)CC3)n2)cc1	none
COc1cccc2c1C(=O)c1c(O)c3c(c(O)c1C2=O)CC(O)(C(C)=O)CC3OC1CC(N(C)C)C(O)C(C)O1 (configuration not stated)	CRFR2-BP ag 89 (no result: OXTR potentiator, OXTR agonist, TRPML3 agonist, TRPN1 ag, V1aR counter)
CCN=C1S/C(=C\c2ccc(N3CCOCC3)cc2C)C(=O)N1CC	none
COc1ccc(O)c(/C=C2/SC(=S)N(Cc3ccccc3)C2=O)c1	CRFR2-BP ag 74 (no result: TRPML3 agonist, TRPN1 ag)
CN1/C(=C\C=C2/SC(=S)NC2=O)C(C)(C)c2ccccc21	OXTR agonist 123, TRPML3 agonist 19, TRPN1 ag 33, V1aR counter 100, CRFR2-BP ag 164
CC(C)CC1C(=O)N(Cc2cn(CC3CCCCC3)nn2)CCS(=O)(=O)N1Cc1ccc(-c2cccc(CO)c2)cc1 (configuration not stated)	none (no result: OXTR potentiator, OXTR agonist, TRPML3 agonist, TRPN1 ag, V1aR counter)
COC(=O)c1cc(S(=O)(=O)N(C)C2CCCCC2)oc1C	none
Cc1ccccc1NS(=O)(=O)c1cc2c(cc1C)NC(=O)CO2	CRFR2-BP ag 60 (no result: TRPML3 agonist, TRPN1 ag)
CCOc1cc(/C=C2\SC(=S)N(Nc3ccccc3)C2=O)ccc1O	OXTR agonist 47, TRPML3 agonist 16, TRPN1 ag 22, V1aR counter 27
